In general, IC50 refers to the point on the concentration scale where inhibition reaches its midpoint. One may read the logP as a log measure of how a compound divides between an organic and an aqueous phase. A lower logP goes with lower lipophilicity.

One data set concerns AGS. The experiment in a line: Cytotoxicity against human AGS cells after 72 hrs by SRB method. It is filed as functional, cell-based. Put shortly: (§1)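 SRB assay in AGS and A549 solid tumour cells. Cells were seeded at 6000–10,000 per well, then exposed in triplicate to a concentration gradient for 72 h at 37 °C. IC50 was read from the dose–response curve as the average of triplicates.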
(The SRB assay estimates cell density from bound dye.)

Data set [1] in a line: Octanol-water partition coefficient, log P of the compound. Format: physicochemical. In outline: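 Octanol–water partition coefficient; each reported P is the average of three measurements.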
The next data set relates to HL-60. The data set can be described thus: Cytotoxicity against human HL60 cells after 48 hrs by MTT assay. The following applies: HL-60, 48 h. Format: functional, cell-based. Put shortly:
(§2)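 MTT assay in HL-60 and K562 leukemia cells. Cells were seeded at 6000–10,000 per well, then treated in triplicate with a concentration gradient for 48 h at 37 °C. IC50 was taken from the dose–response curve as the average of triplicates.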
(Tetrazolium dyes change colour on reduction, which living cells bring about.)

The test system of a further data set is A549. The experiment in a line: Cytotoxicity against human A549 cells after 72 hrs by SRB method. Particulars: A549, 72 h. Format: functional, cell-based. Put shortly: as §1
The subject of another data set is K562. The experiment in a line: Cytotoxicity against human K562 cells after 48 hrs by MTT assay. It is filed as functional, cell-based. The following applies: K562, 48 h. In outline: as §2
Data set [2] in a line: Stability at pH 7.4 PBS at 1 ug/ml within 8 hrs. Format: physicochemical. Particulars: buffer, pH 7.4, 8 h. In outline: (§3)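 Compound (100 µg/mL stock in acetonitrile, 1.0 mL) was added to 4.0 mL preincubated human plasma, mouse plasma or pH 7.4 phosphate buffer and held at 37 °C. Protein was precipitated with cold acetonitrile and the sample centrifuged. Supernatant was analysed by C18 HPLC with CH3CN/H2O 45:55 at 1.0 mL/min.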

Data set [3] concerns Plasma. The experiment in a line: Metabolic stability in human plasma at 1 ug/ml within 24 hrs. It is filed as ADME, cell-free. In outline:
as §3

The test system of data set [4] is Plasma. The data set can be described thus: Metabolic stability in mouse plasma at 1 ug/ml after 2 hrs. Format: ADME, cell-free. Put shortly: as §3
The test system of the next data set is Calf thymus DNA. The data set can be described thus: Binding affinity to calf thymus DNA after 24 hrs by circular dichroism. Format: nucleic-acid assay. The following applies: Bos taurus. In outline: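 CT DNA dissolved and annealed in 10 mM PBS pH 7.2, then mixed with compound at 0, 10, 20 or 50 µg/mL. Mixtures were incubated 24 h at 37 °C in the dark. CD spectra were recorded from 200–320 nm in 1 cm quartz cells, with compound-only solutions in PBS as blanks.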
On the technique in general: CD spectra are sensitive to the conformation of chiral molecules.

A short description of data set [5]: Stability at pH 7.4 PBS at 1 ug/ml after 8 hrs. The following applies: buffer, pH 7.4, 8 h. Format: physicochemical. Put shortly: as §3

Calls of active or inactive are those of the source. The calls are words filed in the database; no cut-off is given here.

For the compound `COc1cc([C@@H]2c3cc4c(cc3[C@H](O)[C@H]3COC(=O)[C@H]23)OCO4)cc(OC)c1OC` [PODOFILOX], the IC50 with AGS is 50.8 µM; with HL-60, 2.75 µM; in the data set with A549 it was 7.38 µM; with K562, greater than 100 µM. Besides, in [1], the logP was found to be 0.69.
For `COc1cc([C@@H]2c3cc4c(cc3[C@@H](N[C@@H](Cc3ccccc3)C(=O)OCCCCn3cc(F)c(=O)[nH]c3=O)[C@H]3COC(=O)[C@H]23)OCO4)cc(OC)c1O` the same measures were 23.7 µM, 0.42 µM, 0.3 µM, 9.2 µM and 0.43.
For `COc1cc([C@@H]2c3cc4c(cc3[C@@H](N[C@@H](Cc3ccccc3)C(=O)OCCCn3cc(F)c(=O)[nH]c3=O)[C@H]3COC(=O)[C@H]23)OCO4)cc(OC)c1O` the same measures were 23.6 µM, 0.31 µM, 0.48 µM, 5.8 µM and 0.65.
In the case of `COc1cc([C@@H]2c3cc4c(cc3[C@@H](N[C@H](C(=O)OCCCn3cc(F)c(=O)[nH]c3=O)C(C)C)[C@H]3COC(=O)[C@H]23)OCO4)cc(OC)c1O`, the IC50 in the data set on AGS is 62.5 µM; in the data set on HL-60, 5.8 µM; in the data set with A549 it was 1.92 µM; in the data set on K562, 13.5 µM. The same compound yielded a logP in data set [1] of 0.34.
For `COc1cc([C@@H]2c3cc4c(cc3[C@@H](N[C@H](C(=O)OCCCn3cc(F)c(=O)[nH]c3=O)[C@@H](C)O)[C@H]3COC(=O)[C@H]23)OCO4)cc(OC)c1O` the same measures were 141 µM, 23.2 µM, 6.95 µM, 30.8 µM and -0.12.
`O=c1[nH]cc(F)c(=O)[nH]1` [FLUOROURACIL]: the IC50 in the data set on AGS and with K562 was greater than 100 µM each time.
As for `COc1cc([C@@H]2c3cc4c(cc3[C@@H](N[C@@H](Cc3ccccc3)C(=O)OCCCCCn3cc(F)c(=O)[nH]c3=O)[C@H]3COC(=O)[C@H]23)OCO4)cc(OC)c1O`, the IC50 in the data set on AGS is 38.8 µM; in the data set with HL-60, 0.04 µM; with A549 it was less than 0.01 µM; with K562 it was 13.2 µM. Moreover, the Stability entry in data set [2] is listed as “Stable”; in the data set with Plasma [3] it was “Stable”; in the data set with Plasma [4], “Unstable”; in data set [5] it was “Unstable”. In data set [1], this compound yielded a logP of 0.29. The outcome in the data set with Calf thymus DNA was Active.
Turning to `COc1cc([C@@H]2c3cc4c(cc3[C@@H](N[C@@H](CC(C)C)C(=O)OCCCn3cc(F)c(=O)[nH]c3=O)[C@H]3COC(=O)[C@H]23)OCO4)cc(OC)c1O`, the IC50 with AGS was 59.2 µM; in the data set with HL-60 it was 0.13 µM; with A549 it was 0.01 µM; in the data set with K562 it was 9.5 µM. The logP in data set [1] is 0.33.
For `COc1cc([C@@H]2c3cc4c(cc3[C@@H](N[C@@H](C)C(=O)OCCCn3cc(F)c(=O)[nH]c3=O)[C@H]3COC(=O)[C@H]23)OCO4)cc(OC)c1O` the same measures were 40.4 µM, 22.3 µM, 2.59 µM, 19.5 µM and -0.07.
For `COc1cc([C@@H]2c3cc4c(cc3[C@@H](N[C@@H](Cc3ccc(O)cc3)C(=O)OCCCn3cc(F)c(=O)[nH]c3=O)[C@H]3COC(=O)[C@H]23)OCO4)cc(OC)c1O` the same measures were 115 µM, 26.6 µM, 21.7 µM, 28.6 µM and 0.07.
Turning to `CC[C@H](C)[C@H](N[C@@H]1c2cc3c(cc2[C@@H](c2cc(OC)c(O)c(OC)c2)[C@H]2C(=O)OC[C@@H]21)OCO3)C(=O)OCCCn1cc(F)c(=O)[nH]c1=O`, the IC50 in the data set on AGS turned out to be 56.2 µM; in the data set with HL-60 it was 0.24 µM; with A549 it was 0.18 µM; with K562 it was 5.1 µM. In data set [1], this compound registered a logP of 0.59.
On to `COc1cc([C@@H]2c3cc4c(cc3[C@@H](N[C@@H](CC(C)C)C(=O)OCCCCCn3cc(F)c(=O)[nH]c3=O)[C@H]3COC(=O)[C@H]23)OCO4)cc(OC)c1O`, for which the IC50 in the data set on AGS was 23.5 µM; in the data set with HL-60, 0.31 µM; in the data set with A549 it was 0.53 µM; in the data set on K562 it was 6 µM. Further, the logP in data set [1] is 0.51.
For `COc1cc([C@@H]2c3cc4c(cc3[C@@H](N[C@@H](CC(C)C)C(=O)OCCCCn3cc(F)c(=O)[nH]c3=O)[C@H]3COC(=O)[C@H]23)OCO4)cc(OC)c1O` the same measures were 34.5 µM, 0.73 µM, less than 0.01 µM, 5.3 µM and 0.35.
For `COc1cc([C@@H]2c3cc4c(cc3[C@@H](N[C@@H](CCSC)C(=O)OCCCn3cc(F)c(=O)[nH]c3=O)[C@H]3COC(=O)[C@H]23)OCO4)cc(OC)c1O` the same measures were 24.8 µM, 0.99 µM, 0.29 µM, 8.8 µM and 0.23.

These data come from ChEMBL document CHEMBL1153438, “Synthesis and biological evaluation of novel conjugates of podophyllotoxin and 5-FU as antineoplastic agents” (Bioorg Med Chem, 2009).
